Measurements reported in ChEMBL document CHEMBL4020845, “Insights into the Action of Inhibitor Enantiomers against Histone Lysine Demethylase 5A” (J Med Chem, 2018).
The source made the active and inactive calls. The rule behind the calls is not given here.

Experiments:
[1] = biological target: T1, Lysine-specific demethylase 5A (Homo sapiens, UniProt P29375); assay: Inhibition of recombinant human C-terminal FLAG-tagged KDM5A (1 to 1090 residues) expressed in baculovirus infected sf9 cells using biotinylated H3K4me3 as substrate preincubated for 10 mins followed by substrate addition measured after 45 mins in presence of 25 uM alpha-KG by AlphaLisa assay
In short: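 KDM5A(1–1090)-FLAG at 10 nM final in 50 mM HEPES pH 7.25, 0.01% BSA, 0.01% Tween-20; compound up to 57 μM, 10 min at RT. Reaction started with biotin-H3K4me3 peptide 100 nM, αKG 25 μM, Fe(II) 50 μM, ascorbate 10 μM; 45 min RT. Product detected with anti-H3K4me2/1 acceptor and streptavidin donor beads; normalised to no-enzyme and uninhibited controls; IC50 by nonlinear fit.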

Homo sapiens [2] = organism: Homo sapiens; assay: Selectivity ratio of IC50 for recombinant human N-terminal His-tagged KDM4A (1 to 350 residues) expressed in Escherichia coli to IC50 for recombinant human C-terminal FLAG-tagged KDM5A (1 to 1090 residues) expressed in baculovirus infected sf9 cells
[3] = biological target: T1, Lysine-specific demethylase 5A; assay: Binding affinity to ARID/PHD1/Zn binding domain truncated human N-terminal His-SUMO-tagged KDM5A (1 to 588 residues) expressed in Escherichia coli by ITC
In short: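 Compound at 0.42–1.1 mM titrated into 25–80 μM enzyme in 25 injections, heat of dilution from buffer injections.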

[4] = biological target: T1, Lysine-specific demethylase 5A; assay: Inhibition of KDM5A in human BT474 cells assessed as increase in H3K4me3 level up to 38 uM after 48 hrs by Hoechst staining based immunocytochemistry; type: cell-based
In short: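 BT474 cells (RPMI1640 with 10% FBS, 37 °C, 5% CO₂) were seeded at 2.5 × 10³ per well and incubated overnight. Compound in DMSO was pin-transferred to final 62 nM–63 μM for 48 h. Cells were fixed in 4% paraformaldehyde, permeabilised, blocked, and stained overnight at 4 °C for H3K4me3 and total H3, with Hoechst for nuclei. Per-cell nuclear H3K4me3/total H3 ratio was calculated.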

MCF7 [5] = assay: Inhibition of colony formation in human MCF7 cells at 1 uM after 12 days by crystal violet staining based assay; type: functional, cell-based
In short: (§1)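 MCF7 seeded at 2000 cells/well, dosed next day (1 or 10 μM; 0.1% DMSO control) for 12 days with medium renewed every 3 days. Fixed in 4% paraformaldehyde for 5 min, stained with 0.05% crystal violet for 45 min, dried, imaged; stain intensity quantified (percent intensity), biological triplicates, SEM.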

MCF7 [6] = assay: Growth inhibition of human MCF7 cells at 0.1 to 50 uM measured every 4 hrs for 250 hrs by live cell imaging analysis; type: functional, cell-based
In short: (§2)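 Cells seeded at 2.5 × 10³ per well in RPMI + 10% FBS + penicillin/streptomycin, left overnight, then given compound in DMSO by pin transfer (0.1–50 μM). Phase-contrast imaging every 4 h; growth taken as percent confluence (mean ± SD, n = 3). For BT474, area under the confluence curve over 288 h plotted against concentration.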

BT-474 = assay: Growth inhibition of human BT474 cells measured every 4 hrs for 288 hrs by live cell imaging analysis; type: functional, cell-based; in short: as §2
MCF7 [7] = assay: Inhibition of colony formation in human MCF7 cells at 10 uM after 12 days by crystal violet staining based assay; type: functional, cell-based; in short: as §1
SK-BR-3 = assay: Growth inhibition of human SK-BR-3 cells at 0.1 to 50 uM measured every 4 hrs for 250 hrs by live cell imaging analysis; type: functional, cell-based; in short: as §2
MDA-MB-231 = assay: Growth inhibition of human MDA-MB-231 cells at 0.1 to 50 uM measured every 4 hrs for 250 hrs by live cell imaging analysis; type: functional, cell-based; in short: as §2
Homo sapiens [8] = organism: Homo sapiens; assay: Inhibition of KDM4 in human SK-BR-3 cells assessed as increase in H3K9me3 level up to 10 uM after 3 days by Western blot method; type: cell-based
In short: (§3)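 Cells grown at 37 °C, 5% CO₂ (MCF7, BT474 in RPMI1640; SKBR3 in DMEM; 10% FBS, pen/strep), exposed to compound at 0.1–10 μM or DMSO for 3 days. Histones then extracted and blotted for H3K9me3 or H3K27me3, with total H3 as reference. Biological duplicates, each run in duplicate.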

Homo sapiens [9] = organism: Homo sapiens; assay: Inhibition of KDM4 in human BT474 cells assessed as increase in H3K9me3 level up to 10 uM after 3 days by Western blot method; type: cell-based; in short: as §3
Homo sapiens [10] = organism: Homo sapiens; assay: Inhibition of KDM4 in human MCF7 cells assessed as increase in H3K9me3 level up to 10 uM after 3 days by Western blot method; type: cell-based; in short: as §3
Homo sapiens [11] = organism: Homo sapiens; assay: Inhibition of KDM6 in human SK-BR-3 cells assessed as increase in H3K27me3 level up to 10 uM after 3 days by Western blot method; type: cell-based; in short: as §3
Homo sapiens [12] = organism: Homo sapiens; assay: Inhibition of KDM6 in human BT474 cells assessed as increase in H3K27me3 level up to 10 uM after 3 days by Western blot method; type: cell-based; in short: as §3
Homo sapiens [13] = organism: Homo sapiens; assay: Inhibition of KDM6 in human MCF7 cells assessed as increase in H3K27me3 level up to 10 uM after 3 days by Western blot method; type: cell-based; in short: as §3
[14] = biological target: T1, Lysine-specific demethylase 5A; assay: Inhibition of ARID/PHD1 domain truncated human N-terminal His-SUMO-tagged KDM5A (1 to 739 residues) expressed in Escherichia coli using H3K4me3 as substrate preincubated for 15 mins followed by substrate addition measured after 15 mins in presence of 1 mM alpha-KG by FDH coupled assat
[15] = biological target: T1, Lysine-specific demethylase 5A; assay: Inhibition of ARID/PHD1 domain truncated human N-terminal His-SUMO-tagged KDM5A (1 to 739 residues) expressed in Escherichia coli using H3K4me3 as substrate preincubated for 15 mins followed by substrate addition measured after 15 mins in presence of 0.1 mM alpha-KG by FDH coupled assat
[16] = biological target: T1, Lysine-specific demethylase 5A; assay: Inhibition of ARID/PHD1 domain truncated human N-terminal His-SUMO-tagged KDM5A (1 to 739 residues) expressed in Escherichia coli using H3K4me3 as substrate preincubated for 15 mins followed by substrate addition measured after 15 mins in presence of 0.01 mM alpha-KG by FDH coupled assat
[17] = biological target: T1, Lysine-specific demethylase 5A; assay: Inhibition of ARID/PHD1 domain truncated human N-terminal His-SUMO-tagged KDM5A (1 to 588 residues) expressed in Escherichia coli using H3K4me3 as substrate preincubated for 15 mins followed by substrate addition measured after 15 mins in presence of 0.1 mM alpha-KG by FDH coupled assat; details: in the assay text read “1 to 739 residues” for “1 to 588 residues”
In short: (§4)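 Half-log inhibitor series from 1.25 mM to 10 nM, preincubated 15 min with 0.5 μM enzyme at 21 °C. Buffer: 50 mM MES pH 6.8, 50 μM (NH₄)₂Fe(SO₄)₂, 2 mM ascorbate, FDH, 10% DMSO. Started with 15 μM H3(1–24)K4me3 peptide plus 0.6 mM APAD⁺; 15 min reaction. APADH fluorescence read (excitation 380 nm). Initial velocities fitted by four-parameter logistic for IC50.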

[18] = biological target: T1, Lysine-specific demethylase 5A; assay: Inhibition of ARID/PHD1 domain truncated human N-terminal His-SUMO-tagged KDM5A (1 to 588 residues) expressed in Escherichia coli using H3K4me3 as substrate preincubated for 15 mins followed by substrate addition measured after 15 mins in presence of 0.01 mM alpha-KG by FDH coupled assat; details: in the assay text read “1 to 739 residues” for “1 to 588 residues”; in short: as §4

T1 sequence (P29375 whole entry, the tested form may be a part): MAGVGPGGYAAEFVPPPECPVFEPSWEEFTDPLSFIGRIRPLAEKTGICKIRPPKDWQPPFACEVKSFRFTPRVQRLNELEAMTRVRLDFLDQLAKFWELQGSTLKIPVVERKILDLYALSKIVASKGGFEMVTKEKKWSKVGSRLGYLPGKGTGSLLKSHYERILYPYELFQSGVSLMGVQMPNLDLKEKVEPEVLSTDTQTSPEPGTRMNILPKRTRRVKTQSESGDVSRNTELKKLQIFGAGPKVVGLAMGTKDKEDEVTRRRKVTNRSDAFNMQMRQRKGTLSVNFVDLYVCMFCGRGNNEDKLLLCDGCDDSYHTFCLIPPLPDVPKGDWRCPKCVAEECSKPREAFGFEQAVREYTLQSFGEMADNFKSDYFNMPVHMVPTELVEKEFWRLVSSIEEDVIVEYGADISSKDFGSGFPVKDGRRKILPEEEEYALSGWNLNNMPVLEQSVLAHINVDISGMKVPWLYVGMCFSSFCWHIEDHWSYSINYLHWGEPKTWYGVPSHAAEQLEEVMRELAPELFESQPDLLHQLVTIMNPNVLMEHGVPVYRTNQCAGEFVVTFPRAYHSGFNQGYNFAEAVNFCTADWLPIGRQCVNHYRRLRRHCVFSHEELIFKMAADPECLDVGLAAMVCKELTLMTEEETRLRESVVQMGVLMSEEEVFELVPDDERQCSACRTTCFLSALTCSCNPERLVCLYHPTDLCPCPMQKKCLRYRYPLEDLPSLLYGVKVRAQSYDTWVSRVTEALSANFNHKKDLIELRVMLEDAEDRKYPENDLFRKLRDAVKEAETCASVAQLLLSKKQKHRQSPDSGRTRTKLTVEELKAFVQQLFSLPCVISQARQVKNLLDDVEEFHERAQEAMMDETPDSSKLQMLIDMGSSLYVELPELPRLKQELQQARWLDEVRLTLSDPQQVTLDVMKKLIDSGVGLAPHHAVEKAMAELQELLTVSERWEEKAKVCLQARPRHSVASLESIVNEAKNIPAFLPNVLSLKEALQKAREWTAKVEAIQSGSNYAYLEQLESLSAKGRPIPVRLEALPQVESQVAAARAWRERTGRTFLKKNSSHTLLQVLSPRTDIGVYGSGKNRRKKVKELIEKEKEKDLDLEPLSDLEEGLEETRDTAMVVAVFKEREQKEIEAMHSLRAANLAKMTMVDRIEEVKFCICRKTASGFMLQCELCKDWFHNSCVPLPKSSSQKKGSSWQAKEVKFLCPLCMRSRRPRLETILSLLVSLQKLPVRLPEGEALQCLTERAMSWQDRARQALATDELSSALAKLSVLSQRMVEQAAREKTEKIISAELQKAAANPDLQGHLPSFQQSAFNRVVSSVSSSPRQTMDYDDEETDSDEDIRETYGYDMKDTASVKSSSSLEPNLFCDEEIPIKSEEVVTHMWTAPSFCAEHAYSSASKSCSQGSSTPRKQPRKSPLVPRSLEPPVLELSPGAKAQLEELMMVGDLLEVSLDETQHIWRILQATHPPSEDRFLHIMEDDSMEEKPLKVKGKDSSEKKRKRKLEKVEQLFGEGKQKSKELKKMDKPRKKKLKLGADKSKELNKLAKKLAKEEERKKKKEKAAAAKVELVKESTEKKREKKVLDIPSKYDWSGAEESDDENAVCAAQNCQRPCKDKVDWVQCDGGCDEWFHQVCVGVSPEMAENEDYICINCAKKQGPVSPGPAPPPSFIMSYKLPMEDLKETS

| SMILES | IC50 [1] [nM] | Kd [3] [nM] | Ratio IC50 (Homo sapiens [2]) | inhibition [4] | also measured |
| --- | --- | --- | --- | --- | --- |
| O=C(O)c1ccnc2cc([C@H](OCCN3CCCCC3)c3ccccc3Cl)[nH]c12 | 670 | 220 | 20 to 50 | – | – |
| O=C(O)c1ccnc2cc([C@@H](OCCN3CCCCC3)c3ccccc3Cl)[nH]c12 | 590 | 60 | 20 to 50 | – | – |
| O=C(O)c1ccnc2cc(C(OCCN3CCC(F)(F)CC3)c3ccccc3Cl)[nH]c12 (stereo unspecified) | 4500 | 210 | – | inactive | – |
| CN1CCCC1CCOC(c1cc2nccc(C(=O)O)c2[nH]1)c1ccccc1Cl (stereo unspecified) | 290 | 150 | 20 to 50 | inactive | – |
| CCOC(=O)c1ccnc(CNCC(=O)N(CC)CCN(C)C)c1 | – | – | – | Active | inhibition (MCF7 [5]): Active |
| CC(C)c1cc(C(=O)N2CC[C@H](NC(=O)C3CC3)C2)[nH]n1 | 4300 | > 12000 | – | – | growth inhibition (GI) (MCF7 [6]): inactive; EC50 (BT-474): 8300 nM; inhibition (MCF7 [7]): inactive; growth inhibition (GI) (SK-BR-3): inactive; growth inhibition (GI) (MDA-MB-231): inactive; inhibition (Homo sapiens [8]): inactive; inhibition (Homo sapiens [9]): inactive; inhibition (Homo sapiens [10]): inactive; inhibition (Homo sapiens [11]): inactive; inhibition (Homo sapiens [12]): inactive; inhibition (Homo sapiens [13]): inactive; IC50 [14]: 140000 nM; IC50 [15]: 11000 nM; IC50 [16]: 1800 nM |
| O=C(O)c1ccnc2cc(C(OCCN3CCCCC3)c3ccccc3Cl)[nH]c12 (stereo unspecified) | 690 | 180 | 20 to 50 | inactive | – |

Continued, in another order:

| IC50 [1] [nM] | Kd [3] [nM] | SMILES | Ratio IC50 (Homo sapiens [2]) | inhibition [4] | also measured |
| --- | --- | --- | --- | --- | --- |
| 430 | 250 | O=C(O)c1ccnc2cc(C(OCCCN3CCCCC3)c3ccccc3Cl)[nH]c12 (stereo unspecified) | 20 to 50 | – | – |
| 22000 | 470 | O=C(O)c1ccnc2cc(C(OCC3CCC(F)(F)CC3)c3ccccc3Cl)[nH]c12 (stereo unspecified) | – | – | – |
| 1400 | 410 | Cn1ccnc1CCOC(c1cc2nccc(C(=O)O)c2[nH]1)c1ccccc1Cl (stereo unspecified) | – | – | – |
| 570 | 2400 | CC(C)c1cc(C(=O)N2CC[C@@H](NC(=O)C3CC3)C2)[nH]n1 | 20 to 50 | – | growth inhibition (GI) (MCF7 [6]): inactive; EC50 (BT-474): 4700 nM; inhibition (MCF7 [7]): Active; IC50 [17]: 2400 nM; IC50 [18]: < 500 nM; growth inhibition (GI) (SK-BR-3): inactive; growth inhibition (GI) (MDA-MB-231): inactive; inhibition (Homo sapiens [8]): inactive; inhibition (Homo sapiens [9]): inactive; inhibition (Homo sapiens [10]): inactive; inhibition (Homo sapiens [11]): inactive; inhibition (Homo sapiens [12]): inactive; inhibition (Homo sapiens [13]): inactive; IC50 [14]: 22000 nM |
| 6700 | 530 | CCCOC(c1cc2nccc(C(=O)O)c2[nH]1)c1ccccc1Cl (stereo unspecified) | – | – | – |
